# Experimental data from ChEMBL document CHEMBL1135983, “Cyclohexylmethylpiperidinyltriphenylpropioamide: a selective muscarinic M(3) antagonist discriminating against the other receptor subtypes” (J Med Chem, 2002).
# Columns and labels:
# [1] = target: T1, Muscarinic acetylcholine receptor M2 (Homo sapiens, UniProt P08172); assay: Binding affinity (Ki) against binding of [3H]NMS to membranes from CHO cells expressing cloned human Muscarinic acetylcholine receptor M2; type: cell membranes
# T1 sequence (P08172 whole entry): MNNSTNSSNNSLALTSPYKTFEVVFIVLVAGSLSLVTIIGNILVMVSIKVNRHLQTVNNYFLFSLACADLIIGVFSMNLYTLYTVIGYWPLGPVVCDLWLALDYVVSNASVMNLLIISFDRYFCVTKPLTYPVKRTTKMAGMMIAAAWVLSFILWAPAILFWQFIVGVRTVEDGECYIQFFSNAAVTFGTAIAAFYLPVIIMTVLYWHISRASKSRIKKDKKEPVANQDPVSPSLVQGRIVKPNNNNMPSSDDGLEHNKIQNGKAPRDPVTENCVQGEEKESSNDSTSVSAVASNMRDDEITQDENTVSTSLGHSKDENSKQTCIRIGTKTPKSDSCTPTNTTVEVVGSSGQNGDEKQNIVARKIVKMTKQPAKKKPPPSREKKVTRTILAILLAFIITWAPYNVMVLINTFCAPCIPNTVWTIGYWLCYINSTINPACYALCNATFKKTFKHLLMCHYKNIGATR
# Rattus norvegicus [2] = assay: 50% in vivo effective dose that inhibits ACh-induced pressor response (M1) in rat assay systems after intravenous administration was reported; type: functional
# Rattus norvegicus [3] = assay: 50% in vivo effective dose that inhibits Ach-induced bradycardia (M2) in rat assay systems after intravenous administration was reported; type: functional
# [4] = target: Muscarinic acetylcholine receptor M3 (Homo sapiens, UniProt P20309); assay: biochemical; type: cell-based, CHO
# Sequence of Muscarinic acetylcholine receptor M3 (P20309 whole entry): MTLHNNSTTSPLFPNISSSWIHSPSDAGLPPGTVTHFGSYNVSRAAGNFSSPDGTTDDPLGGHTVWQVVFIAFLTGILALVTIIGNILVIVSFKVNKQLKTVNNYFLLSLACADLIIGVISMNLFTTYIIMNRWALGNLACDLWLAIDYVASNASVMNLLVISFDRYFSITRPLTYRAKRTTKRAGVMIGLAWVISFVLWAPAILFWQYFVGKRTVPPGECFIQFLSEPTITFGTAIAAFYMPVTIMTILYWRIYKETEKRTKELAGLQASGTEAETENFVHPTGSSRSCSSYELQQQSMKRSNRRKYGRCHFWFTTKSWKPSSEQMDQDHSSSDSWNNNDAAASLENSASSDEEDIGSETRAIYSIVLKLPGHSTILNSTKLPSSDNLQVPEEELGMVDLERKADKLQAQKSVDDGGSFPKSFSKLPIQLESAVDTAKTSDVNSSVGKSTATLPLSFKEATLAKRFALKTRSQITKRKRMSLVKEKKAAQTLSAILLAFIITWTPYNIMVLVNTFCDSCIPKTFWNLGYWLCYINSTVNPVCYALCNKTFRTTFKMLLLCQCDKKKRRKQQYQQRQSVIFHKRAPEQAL
# [5] = target: T2, Muscarinic acetylcholine receptor M5 (Homo sapiens, UniProt P08912); assay: Binding affinity (Ki) against binding of [3H]NMS using membranes from CHO cells expressing cloned human Muscarinic acetylcholine receptor M5; type: cell membranes
# T2 sequence (P08912 whole entry): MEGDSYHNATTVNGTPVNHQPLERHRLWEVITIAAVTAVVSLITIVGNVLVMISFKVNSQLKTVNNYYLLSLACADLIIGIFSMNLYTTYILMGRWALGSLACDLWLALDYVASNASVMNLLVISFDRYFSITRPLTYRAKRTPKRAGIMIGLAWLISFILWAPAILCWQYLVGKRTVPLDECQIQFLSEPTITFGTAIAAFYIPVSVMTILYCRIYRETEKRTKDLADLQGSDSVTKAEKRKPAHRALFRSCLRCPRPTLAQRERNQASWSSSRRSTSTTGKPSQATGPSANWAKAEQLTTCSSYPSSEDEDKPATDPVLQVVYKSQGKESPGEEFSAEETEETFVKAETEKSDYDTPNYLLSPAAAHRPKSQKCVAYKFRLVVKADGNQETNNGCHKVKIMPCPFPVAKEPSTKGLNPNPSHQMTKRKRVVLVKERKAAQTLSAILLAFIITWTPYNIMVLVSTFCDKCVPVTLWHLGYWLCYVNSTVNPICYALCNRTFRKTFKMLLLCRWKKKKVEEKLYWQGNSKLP
# Homo sapiens [6] = species: Homo sapiens; assay: Selectivity ratio (m4/m3)
# How it was run: (§1)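 Binding affinities (Ki) were measured at each of the five muscarinic receptor subtypes (m1–m5), with the m3 receptor being human and expressed in CHO cells. The ratio compares the m4 or m5 Ki with the m3 Ki. Values are the mean of two or more independent assays.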
# Rattus norvegicus [7] = assay: 50% in vivo effective dose that inhibits ACh-induced bronchoconstriction (M3) in rat assay systems after intravenous administration was reported; type: functional
# [8] = target: T3, Muscarinic acetylcholine receptor M1 (Homo sapiens, UniProt P11229); assay: biochemical; type: cell-based, CHO
# T3 sequence (P11229 whole entry): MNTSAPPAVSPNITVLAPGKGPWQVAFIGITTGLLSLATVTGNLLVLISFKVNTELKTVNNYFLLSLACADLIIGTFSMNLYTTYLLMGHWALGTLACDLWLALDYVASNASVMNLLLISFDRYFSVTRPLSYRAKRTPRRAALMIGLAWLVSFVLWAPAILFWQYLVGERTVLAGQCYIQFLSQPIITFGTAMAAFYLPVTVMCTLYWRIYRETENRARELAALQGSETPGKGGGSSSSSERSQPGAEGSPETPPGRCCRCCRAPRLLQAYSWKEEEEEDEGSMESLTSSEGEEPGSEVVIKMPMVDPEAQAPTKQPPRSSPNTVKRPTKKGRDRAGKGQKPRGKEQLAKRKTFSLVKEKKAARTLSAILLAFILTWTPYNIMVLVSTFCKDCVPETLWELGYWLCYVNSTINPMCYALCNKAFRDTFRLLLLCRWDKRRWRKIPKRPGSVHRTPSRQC
# [9] = target: T4, Muscarinic acetylcholine receptor M4 (Homo sapiens, UniProt P08173); assay: Binding affinity (Ki) against binding of [3H]NMS using membranes from CHO cells expressing cloned human Muscarinic acetylcholine receptor M4; type: cell membranes
# T4 sequence (P08173 whole entry): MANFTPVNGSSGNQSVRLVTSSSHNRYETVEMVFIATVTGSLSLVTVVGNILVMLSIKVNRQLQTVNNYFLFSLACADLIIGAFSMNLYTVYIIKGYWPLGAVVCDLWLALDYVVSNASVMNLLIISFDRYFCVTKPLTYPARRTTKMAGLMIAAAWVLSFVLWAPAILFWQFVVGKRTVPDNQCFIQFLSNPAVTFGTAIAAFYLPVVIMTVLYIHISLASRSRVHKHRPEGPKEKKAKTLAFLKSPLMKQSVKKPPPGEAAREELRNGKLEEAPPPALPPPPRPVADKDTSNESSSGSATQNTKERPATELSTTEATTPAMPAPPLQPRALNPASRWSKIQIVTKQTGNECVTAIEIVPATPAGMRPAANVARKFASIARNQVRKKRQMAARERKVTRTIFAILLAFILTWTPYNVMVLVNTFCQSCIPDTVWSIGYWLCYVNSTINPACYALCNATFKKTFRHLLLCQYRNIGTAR
# Homo sapiens [10] = species: Homo sapiens; assay: Selectivity ratio (m5/m3); how it was run: as §1
SMILES,Ki [1],Ki [4],Ki [5],Selectivity (Homo sapiens [6]),Ki [8],Ki [9],Selectivity (Homo sapiens [10]),ED50 (Rattus norvegicus [2]),ED50 (Rattus norvegicus [3]),ED50 (Rattus norvegicus [7])
O=C(CCNC(=O)CNC(=O)CC(c1ccccc1)(c1ccccc1)c1ccccc1)NC[C@H]1CCCN(CC2CCCCC2)C1,30 nM,0.31 nM,37 nM,45,120 nM,14 nM,120,> 3 mg/kg,1.55 mg/kg,0.015 mg/kg
O=C(NC[C@H]1CCCN(CC2CCCCC2)C1)[C@H]1CCCN1C(=O)[C@@H]1CCCN1C(=O)CC(c1ccccc1)(c1ccccc1)c1ccccc1,0.82 nM,0.25 nM,150 nM,9,14 nM,2.3 nM,580,–,–,–
O=C(CCCNC(=O)CC(c1ccccc1)(c1ccccc1)c1ccccc1)NCCC(=O)NCC1CCCN(CC2CCCCC2)C1 (configuration not stated),17 nM,2.1 nM,200 nM,29,77 nM,60 nM,95,–,–,–
CN1[C@@H]2CC[C@H]1C[C@@H](OC(=O)C(CO)c1ccccc1)C2 (some centres not stated) [ATROPINE],–,–,–,–,–,–,–,0.016 mg/kg,0.0052 mg/kg,0.0043 mg/kg

# Further lines, with some results ahead:
Ki [1],Ki [4],Ki [5],Selectivity (Homo sapiens [6]),Ki [8],Ki [9],Selectivity (Homo sapiens [10]),SMILES,ED50 (Rattus norvegicus [2]),ED50 (Rattus norvegicus [3]),ED50 (Rattus norvegicus [7])
12 nM,0.27 nM,58 nM,42,150 nM,11 nM,210,O=C(CCNC(=O)[C@@H]1CCCN1C(=O)CC(c1ccccc1)(c1ccccc1)c1ccccc1)NC[C@H]1CCCN(CC2CCCCC2)C1,–,–,–
270 nM,3.3 nM,1100 nM,22,300 nM,74 nM,320,O=C(CCCNC(=O)CNC(=O)CC(c1ccccc1)(c1ccccc1)c1ccccc1)NCC1CCCN(CC2CCCCC2)C1 (configuration not stated),–,–,–
44 nM,0.76 nM,30 nM,41,36 nM,31 nM,40,O=C(CCNC(=O)CC(c1ccccc1)(c1ccccc1)c1ccccc1)NCCC(=O)NC[C@H]1CCCN(CC2CCCCC2)C1,–,–,–
13 nM,2.2 nM,2000 nM,19,150 nM,43 nM,890,O=C(CNC(=O)[C@@H]1CCCN1C(=O)CC(c1ccccc1)(c1ccccc1)c1ccccc1)NC[C@H]1CCCN(CC2CCCCC2)C1,–,–,–
72 nM,1 nM,210 nM,30,110 nM,30 nM,200,O=C(CCCCCNC(=O)CC(c1ccccc1)(c1ccccc1)c1ccccc1)NC[C@H]1CCCN(CC2CCCCC2)C1,–,–,–
